Results taken from ChEMBL document CHEMBL2010720, “Synthesis and evaluation of ursolic acid derivatives as potent cytotoxic agents” (Bioorg Med Chem Lett, 2012).

Legend:
[1] = system: AGS; assay: Cytotoxicity against human AGS cells after 48 hrs by MTT assay; format: functional, cell-based
In short: (§1)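 Cells seeded at 1×10^4 per well and treated 24 h later for 48 h at 10, 20, 40, 60, 80 and 100 µM, each in six wells. Compounds came from 20 mM DMSO stocks diluted in medium; the vehicle control matched the DMSO of the top dose. MTT was added for 4 h, formazan dissolved in DMSO and read at 570 nm. IC50 was taken as the concentration giving 50% growth inhibition.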

[2] = system: AGS; assay: Cell cycle arrest in human AGS cells assessed as accumulation at G2/M phase cells at 20.6 uM after 48 hrs by flow cytometry (reference value: 35.37 +/- 3.73%); format: functional
[3] = system: PC-3; assay: Cytotoxicity against human PC3 cells after 48 hrs by MTT assay; format: functional, cell-based; details: PC-3, 48 h; in short: as §1
[4] = system: HepG2; assay: Cytotoxicity against human HepG2 cells after 48 hrs by MTT assay; format: functional, cell-based; details: HepG2, 48 h; in short: as §1
[5] = system: AGS; assay: Cell cycle arrest in human AGS cells assessed as accumulation at G0/G1 phase cells at 20.6 uM after 48 hrs by flow cytometry (reference value: 28.07 +/- 3.52%); format: functional
[6] = system: HT-29; assay: Cytotoxicity against human HT-29 cells after 48 hrs by MTT assay; format: functional, cell-based; details: HT-29, 48 h; in short: as §1
[7] = system: AGS; assay: Cell cycle arrest in human AGS cells assessed as accumulation at sub-G0/G1 phase at 20.6 uM after 48 hrs by flow cytometry (reference value: 1.56 +/- 0.20%); format: functional
[8] = system: AGS; assay: Cell cycle arrest in human AGS cells assessed as accumulation at S phase cells at 20.6 uM after 48 hrs by flow cytometry (reference value: 36.56 +/- 0.36%); format: functional
[9] = system: AGS; assay: Cell cycle arrest in human AGS cells assessed as accumulation at G0/G1 phase cells at 10 uM after 48 hrs by flow cytometry (reference value: 28.07 +/- 3.52%); format: functional
[10] = system: AGS; assay: Cell cycle arrest in human AGS cells assessed as accumulation at G2/M phase cells at 10 uM after 48 hrs by flow cytometry (reference value: 35.37 +/- 3.73%); format: functional
[11] = system: AGS; assay: Cell cycle arrest in human AGS cells assessed as accumulation at sub-G0/G1 phase cells at 10 uM after 48 hrs by flow cytometry (reference value: 1.56 +/- 0.20%); format: functional
[12] = system: AGS; assay: Cell cycle arrest in human AGS cells assessed as accumulation at S phase cells at 10 uM after 48 hrs by flow cytometry (reference value: 36.56 +/- 0.36%); format: functional
[13] = system: AGS; assay: Induction of apoptosis in human AGS cells assessed as early apoptotic cells at 20 uM after 24 hrs by annexin-V/PI staining-based flow cytometric analysis (reference value: 1.9%); format: functional
[14] = system: AGS; assay: Induction of apoptosis in human AGS cells assessed as viable cells at 5 uM after 24 hrs by annexin-V/PI staining-based flow cytometric analysis (reference value: 95.5%); format: functional; details: read-out: Activity
[15] = system: AGS; assay: Induction of apoptosis in human AGS cells assessed as viable cells at 20 uM after 24 hrs by annexin-V/PI staining-based flow cytometric analysis (reference value: 95.5%); format: functional; details: read-out: Activity
[16] = system: AGS; assay: Induction of apoptosis in human AGS cells assessed as necrotic cells at 5 uM after 24 hrs by annexin-V/PI staining-based flow cytometric analysis (reference value: 0.1%); format: functional
[17] = system: AGS; assay: Induction of apoptosis in human AGS cells assessed as necrotic cells at 20 uM after 24 hrs by annexin-V/PI staining-based flow cytometric analysis (reference value: 0.1%); format: functional
[18] = system: AGS; assay: Induction of apoptosis in human AGS cells assessed as late apoptotic cells at 20 uM after 24 hrs by annexin-V/PI staining-based flow cytometric analysis (reference value: 2.5%); format: functional
[19] = system: AGS; assay: Induction of apoptosis in human AGS cells assessed as early apoptotic cells at 5 uM after 24 hrs by annexin-V/PI staining-based flow cytometric analysis (reference value: 1.9%); format: functional
[20] = system: AGS; assay: Induction of apoptosis in human AGS cells assessed as necrotic cells at 10 uM after 24 hrs by annexin-V/PI staining-based flow cytometric analysis (reference value: 0.1%); format: functional
[21] = system: AGS; assay: Induction of apoptosis in human AGS cells assessed as late apoptotic cells at 10 uM after 24 hrs by annexin-V/PI staining-based flow cytometric analysis (reference value: 2.5%); format: functional
[22] = system: AGS; assay: Induction of apoptosis in human AGS cells assessed as early apoptotic cells at 10 uM after 24 hrs by annexin-V/PI staining-based flow cytometric analysis (reference value: 1.9%); format: functional
[23] = system: AGS; assay: Induction of apoptosis in human AGS cells assessed as viable cells at 10 uM after 24 hrs by annexin-V/PI staining-based flow cytometric analysis (reference value: 95.5%); format: functional; details: read-out: Activity
[24] = system: AGS; assay: Induction of apoptosis in human AGS cells assessed as late apoptotic cells at 5 uM after 24 hrs by annexin-V/PI staining-based flow cytometric analysis (reference value: 2.5%); format: functional

SMILES	IC50 [1] [µM]	IC50 [3] [µM]	IC50 [4] [µM]	IC50 [6] [µM]	Activity [9] [%]	Activity [10] [%]	Activity [11] [%]	Activity [12] [%]	also measured
C[C@H]1[C@H](C)CC[C@]2(C(=O)O)CC[C@]3(C)C(=CC[C@@H]4[C@@]5(C)CC[C@H](O)C(C)(C)[C@@H]5CC[C@]43C)[C@H]12 [URSOLIC ACID]	20.6	22.3	53.4	25.3					Activity [2]: 52.16%; Activity [5]: 33.2%; Activity [7]: 86.53%; Activity [8]: 14.64%
CSCC[C@H](N)C(=O)NCCNC(=O)[C@]12CC[C@@H](C)[C@H](C)[C@H]1C1=CC[C@@H]3[C@@]4(C)CC[C@H](OC(C)=O)C(C)(C)[C@@H]4CC[C@@]3(C)[C@]1(C)CC2	< 10	< 10	< 10	< 10	54.97	45.03	82.38	0	
C[C@H]1[C@H](C)CC[C@]2(C(=O)NC(CCC(=O)O)C(=O)O)CC[C@]3(C)C(=CC[C@@H]4[C@@]5(C)CC[C@H](O)C(C)(C)[C@@H]5CC[C@]43C)[C@H]12 (stereo not given in full)	> 100	> 100	> 100	> 100					
CC(=O)O[C@H]1CC[C@]2(C)[C@H]3CC=C4[C@@H]5[C@@H](C)[C@H](C)CC[C@]5(C(=O)NCCNC(=O)CN)CC[C@@]4(C)[C@]3(C)CC[C@H]2C1(C)C	< 10	14.3	15.5	20.2	36.97	37.66	75.45	25.37	
CC(=O)O[C@H]1C(=O)[C@@]2(C)[C@H]([C@H](OC(=O)c3ccccc3)[C@]3(O)C[C@H](OC(=O)[C@H](O)[C@@H](NC(=O)c4ccccc4)c4ccccc4)C(C)=C1C3(C)C)[C@]1(OC(C)=O)CO[C@@H]1C[C@@H]2O [PACLITAXEL]	< 10	57.2	30.7	< 10	5.92	86.18	70.41	7.9	
C[C@H]1[C@H](C)CC[C@]2(C(=O)NC(CC(=O)O)C(=O)O)CC[C@]3(C)C(=CC[C@@H]4[C@@]5(C)CC[C@H](O)C(C)(C)[C@@H]5CC[C@]43C)[C@H]12 (stereo not given in full)	> 100	> 100	> 100	> 100					
C[C@H]1[C@H](C)CC[C@]2(C(=O)NCCNC(=O)CN)CC[C@]3(C)C(=CC[C@@H]4[C@@]5(C)CC[C@H](O)C(C)(C)[C@@H]5CC[C@]43C)[C@H]12	10.2	19.6			17.72	71.45	44.69	11.23	
CSCC[C@H](N)C(=O)NCCNC(=O)[C@]12CC[C@@H](C)[C@H](C)[C@H]1C1=CC[C@@H]3[C@@]4(C)CC[C@H](O)C(C)(C)[C@@H]4CC[C@@]3(C)[C@]1(C)CC2	< 10	< 10	16		12.9	68.65	50.03	18.46	
C[C@H]1[C@H](C)CC[C@]2(C(=O)NCCN)CC[C@]3(C)C(=CC[C@@H]4[C@@]5(C)CC[C@H](O)C(C)(C)[C@@H]5CC[C@]43C)[C@H]12	11.4	< 10	21.3	14.3	30.83	2.51	92.64	66.66	Activity [13]: 68.6%; viability at 5 µM [14]: 84.7%; viability at 20 µM [15]: 13.7%; Activity [16]: 0.2%; Activity [17]: 0.5%; Activity [18]: 17.2%; Activity [19]: 8.9%; Activity [20]: 0.7%; Activity [21]: 11.8%; Activity [22]: 27.7%; viability at 10 µM [23]: 59.9%; Activity [24]: 6.1%
C[C@H]1[C@H](C)CC[C@]2(C(=O)NCCNC(=O)[C@@H](N)Cc3ccccc3)CC[C@]3(C)C(=CC[C@@H]4[C@@]5(C)CC[C@H](O)C(C)(C)[C@@H]5CC[C@]43C)[C@H]12	< 10	< 10			42.62	45.59	47.73	11.79	
CC(=O)O[C@H]1CC[C@]2(C)[C@H]3CC=C4[C@@H]5[C@@H](C)[C@H](C)CC[C@]5(C(=O)NCCN)CC[C@@]4(C)[C@]3(C)CC[C@H]2C1(C)C	< 10	< 10	12.4	< 10	51.86	46.72	88.3	1.42	
CC(=O)O[C@H]1CC[C@]2(C)[C@H]3CC=C4[C@@H]5[C@@H](C)[C@H](C)CC[C@]5(C(=O)NCCNC(=O)[C@@H](N)Cc5ccccc5)CC[C@@]4(C)[C@]3(C)CC[C@H]2C1(C)C	< 10	< 10	< 10	< 10	63.49	35.31	87.64	2.06	
